We go through 19 compounds from ChEMBL document CHEMBL3286364, “Ligand efficiency driven design of new inhibitors of Mycobacterium tuberculosis transcriptional repressor EthR using fragment growing, merging, and linking approaches” (J Med Chem, 2014).

The test system of data set [1] is Mycobacterium tuberculosis. Kind of data set: Binding affinity to Mycobacterium tuberculosis EthR assessed as change in melting temperature at 20 uM by thermal shift assay. The essentials: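 Protein unfolding tracked with SYPRO Orange in a real-time PCR instrument. Ligand at 20 μM in EthR buffer (10 mM Tris/HCl, 300 mM NaCl, 0.1 mM EDTA, pH 7.5). Heated 37 to 85 °C at 0.04 °C/s, fluorescence read at Ex/Em 465/510 nm. ΔTm taken as the holo minus apo melting temperature.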

Data set [2] relates to Mycobacterium tuberculosis. Kind of data set: Antimicrobial activity against Mycobacterium tuberculosis H37Rv expressing GFP infected in mouse RAW264.7 cells assessed as concentration required to potentiate 0.1 ug/ml […] to inhibit microbial growth by 50% by fluorescence assay. Type of data set: functional, organism-based. The procedure, abridged:
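RAW264.7 macrophages infected with H37Rv-GFP at MOI 1:1 for 2 h at 37 °C with shaking. Extracellular bacilli killed with amikacin (20 μM, 1 h). Infected cells added to compound serial dilutions (ten 2-fold) with ethionamide fixed at 0.1 μg/mL, 5 days at 37 °C, 5% CO2. SYTO 60 stained; confocal imaging gives percent infected cells and cell number. Two replicates averaged.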

Data set [3] can be described thus: Solubility in PBS at pH 7.4 after 24 hrs by LC-MS/MS analysis. Type of data set: physicochemical. The essentials:
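10 mM DMSO stock diluted 1:50 into PBS pH 7.4 or MeOH. Shaken 24 h at room temperature, centrifuged, filtered (0.45 μm), diluted tenfold in MeOH. Analysed by LC-MS/MS (SIM or MRM). Solubility from the PBS/MeOH ratio of mass signal areas.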

Data set [4] can be described thus: Inhibition of Mycobacterium tuberculosis EthR assessed as inhibition of EthR-DNA interaction after 3 mins by SPR assay. The essentials: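 106-bp biotinylated ethA/ethR intergenic DNA immobilised on a streptavidin chip (about 75 RU). An irrelevant 113-bp bla fragment in the reference channel; signal taken as the channel difference. Preincubated 5 min at 37 °C, injected at 20 μL/min for 3 min at 25 °C. Response read at end of injection; IC50 from dose-response.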

Some results are limits rather than exact numbers.

For `CC(C)CCNS(=O)(=O)c1ccc(I)cc1`, the ΔTm in data set [1] worked out at 1.9 °C. In addition, the EC50 in data set [2] is above 10 µM.

With `Cc1nc(-c2ccc(S(=O)(=O)NCCC(C)(C)C)cc2)cs1`, the ΔTm in data set [1] was found to be 2.3 °C. Besides, the EC50 in data set [2] is above 20 µM.

Turning to `CC(C)CCNS(=O)(=O)c1ccc(CCC(C)C)cc1`, the shift in melting temperature (ΔTm) in data set [1] came out at 3.2 °C. For the same compound, the EC50 in data set [2] amounted to 6.3 µM.

For the compound `CC(C)CCNS(=O)(=O)c1ccc(N2CCCC2=O)cc1`, in data set [1], the ΔTm worked out at 0.6 °C. Moreover, in data set [2], the EC50 is above 10 µM.

Consider `Cc1nc(-c2ccc(S(=O)(=O)NCCC(F)(F)F)cc2)cs1`, for which, in data set [3], the solubility at 24 h was 14.5 µg/mL. The 50% inhibitory concentration (IC50) in data set [4] amounted to 0.55 µM. The ΔTm in data set [1] was found to be 8.5 °C. For the same compound, the EC50 in data set [2] is 0.29 µM.

Regarding `CCCCOc1ccc(S(=O)(=O)NCCC(C)C)cc1`, the ΔTm in data set [1] stood at 3.6 °C. For the same compound, the EC50 in data set [2] was above 10 µM.

For the compound `COc1ccc(-c2ccc(S(=O)(=O)NCCC(C)C)cc2)cc1`, the shift in melting temperature (ΔTm) in data set [1] was found to be 3.7 °C. The EC50 in data set [2] was above 10 µM.

`CCCS(=O)(=O)NCc1nc(-c2ccc(C(=O)NCCC(F)(F)F)cc2)cs1` returned a solubility at 24 h in data set [3] of 1.3 µg/mL. Moreover, in data set [4], the IC50 came out at 0.56 µM. The ΔTm in data set [1] amounted to 6.6 °C. The EC50 in data set [2] stood at 0.32 µM.

With `CC(=O)Nc1ccc(-c2ccc(S(=O)(=O)NCCC(C)C)cc2)cc1`, in data set [1], the ΔTm amounted to 2 °C. For the same compound, the concentration for a half-maximal effect (EC50) in data set [2] is above 10 µM.

In turn, `C#CCNS(=O)(=O)c1ccc(I)cc1` returned a solubility at 24 h in data set [3] above 200 µM. Besides, the half-maximal inhibitory concentration (IC50) in data set [4] is 160 µM. The ΔTm in data set [1] worked out at 0.1 °C. In data set [2], the EC50 is above 10 µM.

As for `CC(C)CCNS(=O)(=O)c1ccc(-c2cnco2)cc1`, in data set [1], the ΔTm was found to be 1.2 °C. For the same compound, the EC50 in data set [2] was above 10 µM.

`Cc1nc(-c2ccc(S(=O)(=O)NCC(F)(F)F)cc2)cs1`: the ΔTm in data set [1] was determined as 6.3 °C. The EC50 in data set [2] came to 7.9 µM.

For the compound `Cc1nc(-c2ccc(C(=O)NCCC(F)(F)F)cc2)cs1`, the concentration in solution in data set [3] (solubility at 24 h) came to 14.7 µg/mL. The IC50 in data set [4] was 0.4 µM. The thermal shift (ΔTm) in data set [1] is 11.2 °C. Also, the EC50 in data set [2] was 0.08 µM.

Regarding `Cc1nc(-c2ccc(S(=O)(=O)NCCC(C)C)cc2)cs1`, in data set [3], the solubility at 24 h turned out to be 6.6 µg/mL. In data set [4], the IC50 is 4.9 µM. In data set [1], the ΔTm is 6.1 °C. Besides, the EC50 in data set [2] was determined as 5.7 µM.

Take `Cc1nc(-c2ccc(S(=O)(=O)NCCCC(F)(F)F)cc2)cs1`: the ΔTm in data set [1] worked out at 6.6 °C. Further, the EC50 in data set [2] was above 2.5 µM.

For the compound `CC(C)CCNS(=O)(=O)c1ccc(-n2cccn2)cc1`, in data set [1], the ΔTm was 1.9 °C. Further, the EC50 in data set [2] is above 10 µM.

Turning to `CC(C)CCNS(=O)(=O)c1ccc(-c2ccc(F)cc2)cc1`, the shift in melting temperature (ΔTm) in data set [1] amounted to 2.2 °C. The EC50 in data set [2] is above 10 µM.

In turn, `O=C(NCCC(F)(F)F)c1ccc(C#CCNS(=O)(=O)c2ccccc2)cc1` registered a solubility at 24 h in data set [3] of 3 µg/mL. The IC50 in data set [4] worked out at 3.9 µM. Besides, the ΔTm in data set [1] was 4.2 °C. Moreover, the EC50 in data set [2] came to 0.23 µM.

For `CCOC(=O)c1ccc(S(=O)(=O)NCCC(C)C)cc1`, the ΔTm in data set [1] is 4.3 °C. Also, the EC50 in data set [2] came to 10 µM.

What is called ΔTm is the shift of the melting midpoint relative to a reference. As usually defined, the EC50 is the concentration needed to bring the measured effect to its halfway point. One may read the solubility as the concentration that dissolves in the medium under given conditions. A low value points to a poorly soluble substance. In general, IC50 refers to the concentration that inhibits the measured activity by half.
